Test results: ChEMBL document CHEMBL1122840, “SAR studies in the field of calcium(II) antagonists. Effect of modifications at the tetrasubstituted carbon of verapamil-like compounds” (1985)

How the values were obtained:
Cavia porcellus [1] = species on record: Cavia porcellus; experiment: Coronary perfusion pressure of isolated guinea pig heart at dose 0.005 (ug/heart); format: functional
Procedure, shortened: (§1)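 Heart perfused via an aortic inflow cannula; coronary perfusion pressure was recorded in that cannula with a pressure transducer. After 30-min stabilization, drug dissolved in perfusion liquid was injected through a side arm over 1 min, at constant volume. Six preparations per compound; mean, SE and percent of basal value were calculated for each dose.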

Cavia porcellus [2] = species on record: Cavia porcellus; experiment: Coronary perfusion pressure of isolated guinea pig heart at dose 0.05 (ug/heart); format: functional; procedure, shortened: as §1
Cavia porcellus [3] = species on record: Cavia porcellus; experiment: Coronary perfusion pressure of isolated guinea pig heart at dose 0.5 (ug/heart); format: functional; procedure, shortened: as §1
Cavia porcellus [4] = species on record: Cavia porcellus; experiment: Coronary perfusion pressure of isolated guinea pig heart at dose 5 (ug/heart); format: functional; procedure, shortened: as §1
Cavia porcellus [5] = species on record: Cavia porcellus; experiment: Left ventricular pressure of isolated guinea pig heart at dose 0.005 (ug/heart); format: functional, Cardiac ventricle
Procedure, shortened: (§2)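 Perfused heart, 30-min stabilization, then a 1-min constant-volume injection of drug dissolved in perfusion liquid via a side arm of the aortic inflow cannula. Six preparations per compound; mean, SE and percent of basal value were calculated for each dose.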

Cavia porcellus [6] = species on record: Cavia porcellus; experiment: Left ventricular pressure of isolated guinea pig heart at dose 0.05 (ug/heart); format: functional, Cardiac ventricle; procedure, shortened: as §2
Cavia porcellus [7] = species on record: Cavia porcellus; experiment: Left ventricular pressure of isolated guinea pig heart at dose 0.5 (ug/heart); format: functional, Cardiac ventricle; procedure, shortened: as §2
Cavia porcellus [8] = species on record: Cavia porcellus; experiment: Left ventricular pressure of isolated guinea pig heart at dose 5 (ug/heart); format: functional, Cardiac ventricle; procedure, shortened: as §2
Cavia porcellus [9] = species on record: Cavia porcellus; experiment: Heart rate of isolated guinea pig heart at dose 0.005 (ug/heart); format: functional
Procedure, shortened: (§3)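 Rate was derived from the left ventricular pressure tracing of the perfused heart. Drug dissolved in perfusion liquid was given as a 1-min side-arm injection into the aortic inflow cannula after 30-min stabilization, at constant volume. Six preparations per compound; values expressed as mean, SE and percent of basal for each dose.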

Cavia porcellus [10] = species on record: Cavia porcellus; experiment: Heart rate of isolated guinea pig heart at dose 0.05 (ug/heart); format: functional; procedure, shortened: as §3
Cavia porcellus [11] = species on record: Cavia porcellus; experiment: Heart rate of isolated guinea pig heart at dose 0.5 (ug/heart); format: functional; procedure, shortened: as §3
Cavia porcellus [12] = species on record: Cavia porcellus; experiment: Heart rate of isolated guinea pig heart at dose 5 (ug/heart); format: functional; procedure, shortened: as §3
Cavia porcellus [13] = species on record: Cavia porcellus; experiment: Coronary perfusion pressure of isolated guinea pig heart at dose 5 ug/heart); format: functional; procedure, shortened: as §1

| Compound | CPP (Cavia porcellus [1]) [mmHg] | CPP (Cavia porcellus [2]) [mmHg] | CPP (Cavia porcellus [3]) [mmHg] | CPP (Cavia porcellus [4]) [mmHg] | LVP (Cavia porcellus [5]) [mmHg] | LVP (Cavia porcellus [6]) [mmHg] | LVP (Cavia porcellus [7]) [mmHg] | LVP (Cavia porcellus [8]) [mmHg] | HR (Cavia porcellus [9]) [beats min-1] | HR (Cavia porcellus [10]) [beats min-1] | HR (Cavia porcellus [11]) [beats min-1] | HR (Cavia porcellus [12]) [beats min-1] | CPP (Cavia porcellus [13]) [mmHg] |
| --- | --- | --- | --- | --- | --- | --- | --- | --- | --- | --- | --- | --- | --- |
| COc1ccc(CCN(C)CCCC(c2ccccc2)(c2ccccc2)C(C)C)cc1OC.O=C(O)C(=O)O | 46.3 | 50 | 49.3 | 49.3 | 74.3 | 65.3 | 66.7 | 65.3 | 155.3 | 154.7 | 150 | 150.7 |  |
| COc1ccc(CCN(C)CCC=C2c3ccccc3-c3ccccc32)cc1OC.O=C(O)C(=O)O | 50 | 50 | 51 | 51 | 53 | 53 | 54 | 54 | 210 | 210 | 208 | 208 |  |
| COc1ccc(CCN(C)CCC=C(c2ccccc2)c2ccccc2)cc1OC.O=C(O)C(=O)O | 48 | 51 | 47.3 | 47.3 | 75.7 | 75.3 | 75.7 | 75.7 | 150 | 150 | 150 | 150 |  |
| COc1ccc(CCN(C)C/C=C/C2(C(C)C)c3ccccc3-c3ccccc32)cc1OC.O=S(=O)(O)O | 83.8 | 82.4 | 77 | 74.4 | 43.2 | 43.2 | 44 | 43.2 | 182.6 | 177.8 | 180.6 | 176.6 |  |
| COc1ccc(CCN(C)CCCC2c3ccccc3-c3ccccc32)cc1OC.O=C(O)C(=O)O | 52 | 52 | 56 | 51.3 | 88.5 | 89.5 | 91.2 | 89.3 | 150 | 150 | 150 | 149.3 |  |
| COc1ccc(CCN(C)CCCC2(C#N)c3ccccc3-c3ccccc32)cc1OC.[O-][Cl+3]([O-])([O-])O | 47.7 | 45.2 | 45 |  | 47.2 | 41.8 | 38.7 | 38.5 | 213 | 208 | 203 | 194.8 | 43.8 |
| COc1ccc(CCN(C)CCCC(C#N)(c2ccccc2)c2ccccc2)cc1OC.[O-][Cl+3]([O-])([O-])O | 73 | 72.6 | 71.2 | 68.7 | 31.6 | 28.6 | 27.8 | 26.8 | 162 | 160.2 | 159.8 | 158.3 |  |
| COc1ccc(CCN(C)CCCC(c2ccccc2)c2ccccc2)cc1OC.O=C(O)C(=O)O | 48 | 48 | 48.7 | 47.3 | 67.5 | 67.5 | 67.4 | 66.7 | 152 | 152 | 152 | 152 |  |
| COc1ccc(CCN(C)CCCC2(C(C)C)c3ccccc3-c3ccccc32)cc1OC.O=S(=O)(O)O | 76.4 | 78.6 | 78.4 | 78.4 | 38.4 | 38 | 37 | 36 | 211 | 209 | 207 | 204.4 |  |
| COc1ccc(CCN(C)CCCC2(C#N)c3ccccc3-c3ccccc32)cc1OC.O=C(O)C(=O)O | 44.2 | 42 | 42 | 41.2 | 43.3 | 41.7 | 41.3 | 39.5 | 211.5 | 209.7 | 206 | 205 |  |
| COc1ccc(CCN(C)CCCC(C#N)(c2ccc(OC)c(OC)c2)C(C)C)cc1OC (configuration not stated) [VERAPAMIL] | 51.7 | 50.3 | 49.7 | 48.8 | 25.7 | 24 | 21.5 | 13 | 210 | 203.8 | 200.3 | 188 |  |
